Laboratory results: ChEMBL document CHEMBL2146357, “Cellular zwitterionic metabolite analogs simultaneously enhance reaction rate, thermostability, salt tolerance, and substrate specificity of α-glucosidase” (Bioorg Med Chem, 2011)
Activity calls are given as the source filed them. No cut-off for these calls is given here.

Tests used:
[1] = test system: Geobacillus stearothermophilus; experiment: Increase of Bacillus stearothermophilus alpha-glucosidase activity assessed as fold increase in reaction initial velocity using p-nitrophenyl-alpha-D-galactopyranoside as substrate at 750 mM after 3 mins by spectrophotometer relative to control
Procedure, shortened: (§1)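 Enzyme: B. stearothermophilus α-glucosidase, 2.5 × 10^-5 mg/mL, with 2.0 mM substrate (p-nitrophenyl α-D-glucoside, β-D-glucoside, α-D-galactoside or α-D-mannoside) and 0, 50 or 750 mM solute in 100 mM phosphate pH 7.0 at 37 °C. Initial velocities came from A405 slopes (five measurements). Results given as v(presence)/v(absence).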

[2] = test system: Geobacillus stearothermophilus; experiment: Increase of Bacillus stearothermophilus alpha-glucosidase activity assessed as fold increase in reaction initial velocity using p-nitrophenyl-beta-D-glucopyranoside as substrate at 750 mM after 3 mins by spectrophotometer relative to control; procedure, shortened: as §1
[3] = test system: Geobacillus stearothermophilus; experiment: Increase of Bacillus stearothermophilus alpha-glucosidase activity assessed as fold increase in reaction initial velocity using p-nitrophenyl-alpha-D-glucopyranoside as substrate at 750 mM after 3 mins by spectrophotometer relative to control; procedure, shortened: as §1
[4] = test system: Geobacillus stearothermophilus; experiment: Increase of Bacillus stearothermophilus alpha-glucosidase activity assessed as fold increase in reaction initial velocity using p-nitrophenyl-alpha-D-mannopyranoside as substrate at 50 mM after 3 mins by spectrophotometer relative to control; procedure, shortened: as §1
[5] = test system: Geobacillus stearothermophilus; experiment: Increase of Bacillus stearothermophilus alpha-glucosidase activity assessed as fold increase in reaction initial velocity using p-nitrophenyl-alpha-D-galactopyranoside as substrate at 50 mM after 3 mins by spectrophotometer relative to control; procedure, shortened: as §1
[6] = test system: Geobacillus stearothermophilus; experiment: Increase of Bacillus stearothermophilus alpha-glucosidase activity assessed as fold increase in reaction initial velocity using p-nitrophenyl-beta-D-glucopyranoside as substrate at 50 mM after 3 mins by spectrophotometer relative to control; procedure, shortened: as §1
[7] = test system: Geobacillus stearothermophilus; experiment: Increase of Bacillus stearothermophilus alpha-glucosidase activity assessed as fold increase in reaction initial velocity using p-Nitrophenyl-alpha-D-glucopyranoside as substrate at 50 mM after 3 mins by spectrophotometer relative to control; procedure, shortened: as §1
[8] = test system: Geobacillus stearothermophilus; experiment: Thermostabilization of Bacillus stearothermophilus alpha-glucosidase at 50 mM
Procedure, shortened: (§2)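 Optimum conditions were scanned with 0 or 50 mM solute, 2.5 × 10^-5 mg/mL B. stearothermophilus α-glucosidase and 2.0 mM substrate in 0.10 M phosphate. pH was varied from 6.4 to 7.9, NaCl from 0 to 2.5 M, and temperature was also varied. Activity was read as p-nitrophenol release at 405 nm.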

[9] = test system: Geobacillus stearothermophilus; experiment: Enhancement of NaCl salt tolerance at Bacillus stearothermophilus alpha-glucosidase at 50 mM; procedure, shortened: as §2
[10] = test system: Geobacillus stearothermophilus; experiment: Effect on optimum pH of Bacillus stearothermophilus alpha-glucosidase at 50 mM; procedure, shortened: as §2
[11] = test system: Geobacillus stearothermophilus; experiment: Activity of Bacillus stearothermophilus alpha-glucosidase activity assessed as production of p-nitrophenol using p-nitrophenyl-alpha-D-glucopyranoside as substrate at 30 to 50 mM after 3 mins by spectrophotometer
Procedure, shortened: (§3)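 B. stearothermophilus α-glucosidase at 2.5 × 10^-5 mg/mL in 0.1 M phosphate buffer pH 7.0 with 2.0 mM p-nitrophenyl-α-D-glucopyranoside and 0–1000 mM solute, 37 °C. Release of p-nitrophenol followed at 405 nm. Initial slopes converted to velocities (ε 10900 cm^-1 M^-1), averaged over five runs. Activity = initial velocity with solute divided by initial velocity without solute.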

[12] = test system: Geobacillus stearothermophilus; experiment: Activity of Bacillus stearothermophilus alpha-glucosidase activity assessed as production of p-nitrophenol using p-nitrophenyl-alpha-D-glucopyranoside as substrate at > 50 mM after 3 mins by spectrophotometer; procedure, shortened: as §3
[13] = target: Intestinal-type alkaline phosphatase (Bos taurus) (UniProt P19111); experiment: Increase of calf intestine alkaline phosphatase activity assessed as production of p-nitrophenol using p-nitrophenylphosphate as substrate at 50 mM after 3 mins by spectrophotometer
Procedure, shortened: (§4)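 Almond β-glucosidase or calf-intestine alkaline phosphatase, each at 2.5 × 10^-5 mg/mL, was incubated with 2.0 mM substrate and 0 or 50 mM solute in 0.10 M phosphate pH 7.0 at 37 °C. p-Nitrophenol production was followed over incubation time by absorbance at 405 nm.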

[14] = test system: Saccharomyces cerevisiae; experiment: Increase of commercial yeast alpha-glucosidase activity assessed as production of p-nitrophenol using p-nitrophenyl-alpha-D-glucopyranoside as substrate at 50 mM after 3 mins by spectrophotometer
Procedure, shortened: (§5)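 Enzymes were α-glucosidase from S. cerevisiae or from yeast at 2.5 × 10^-5 mg/mL, with 2.0 mM substrate and 0 or 50 mM solute in 100 mM phosphate pH 7.0 at 37 °C. p-Nitrophenol formation was read at 405 nm. Initial velocities (average of five) were expressed as the ratio of the value with solute to the value without solute.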

[15] = test system: Prunus dulcis; experiment: Increase of almond beta-glucosidase activity assessed as production of p-nitrophenol using p-nitrophenyl-beta-D-glucopyranoside as substrate at 50 mM after 3 mins by spectrophotometer; procedure, shortened: as §4
[16] = test system: Saccharomyces cerevisiae; experiment: Increase of Saccharomyces cerevisiae alpha-glucosidase activity assessed as production of p-nitrophenol using p-nitrophenyl-alpha-D-glucopyranoside as substrate at 50 mM after 3 mins by spectrophotometer; procedure, shortened: as §5
[17] = test system: Geobacillus stearothermophilus; experiment: Increase of Bacillus stearothermophilus alpha-glucosidase activity assessed as production of p-nitrophenol using p-nitrophenyl-alpha-D-glucopyranoside as substrate at 50 mM after 3 mins by spectrophotometer; procedure, shortened: as §3
[18] = test system: Geobacillus stearothermophilus; experiment: Increase of Bacillus stearothermophilus alpha-glucosidase activity assessed as fold increase in reaction initial velocity using p-nitrophenyl-alpha-D-mannopyranoside as substrate at 750 mM after 3 mins by spectrophotometer relative to control; procedure, shortened: as §1
[19] = test system: Geobacillus stearothermophilus; experiment: Activity of Bacillus stearothermophilus alpha-glucosidase assessed as increase in urea concentration for enzyme deformation using p-nitrophenyl-alpha-D-glucopyranoside as substrate at 50 mM after 3 mins by spectrophotometer
[20] = test system: Geobacillus stearothermophilus; experiment: Activity of Bacillus stearothermophilus alpha-glucosidase assessed as production of p-nitrophenol using p-nitrophenyl-alpha-D-glucopyranoside as substrate at 50 mM after 3 mins by spectrophotometer; procedure, shortened: as §3
[21] = test system: Saccharomyces cerevisiae; experiment: Activity of Saccharomyces cerevisiae alpha-glucosidase assessed as production of p-nitrophenol using p-nitrophenyl-alpha-D-glucopyranoside as substrate at 50 mM after 3 mins by spectrophotometer; procedure, shortened: as §5
[22] = test system: Saccharomyces cerevisiae; experiment: Activity of commercial yeast alpha-glucosidase assessed as production of p-nitrophenol using p-nitrophenyl-alpha-D-glucopyranoside as substrate at 50 mM after 3 mins by spectrophotometer; procedure, shortened: as §5
[23] = test system: Geobacillus stearothermophilus; experiment: Increase of Bacillus stearothermophilus alpha-glucosidase activity at 30 mM after 3 mins by spectrophotometer relative to control; procedure, shortened: as §3
[24] = test system: Geobacillus stearothermophilus; experiment: Activity of Bacillus stearothermophilus alpha-glucosidase activity assessed as production of p-nitrophenol using p-nitrophenyl-alpha-D-glucopyranoside as substrate at 800 mM after 3 mins by spectrophotometer; procedure, shortened: as §3
[25] = test system: Geobacillus stearothermophilus; experiment: Activity of Bacillus stearothermophilus alpha-glucosidase activity assessed as production of p-nitrophenol using p-nitrophenyl-alpha-D-glucopyranoside as substrate at 1000 mM after 3 mins by spectrophotometer; procedure, shortened: as §3
[26] = test system: Geobacillus stearothermophilus; experiment: Activity of Bacillus stearothermophilus alpha-glucosidase activity assessed as production of p-nitrophenol using p-nitrophenyl-alpha-D-glucopyranoside as substrate at 200 mM after 3 mins by spectrophotometer; procedure, shortened: as §3

Intestinal-type alkaline phosphatase (Bos taurus), sequence (P19111 20-506 limits assumed): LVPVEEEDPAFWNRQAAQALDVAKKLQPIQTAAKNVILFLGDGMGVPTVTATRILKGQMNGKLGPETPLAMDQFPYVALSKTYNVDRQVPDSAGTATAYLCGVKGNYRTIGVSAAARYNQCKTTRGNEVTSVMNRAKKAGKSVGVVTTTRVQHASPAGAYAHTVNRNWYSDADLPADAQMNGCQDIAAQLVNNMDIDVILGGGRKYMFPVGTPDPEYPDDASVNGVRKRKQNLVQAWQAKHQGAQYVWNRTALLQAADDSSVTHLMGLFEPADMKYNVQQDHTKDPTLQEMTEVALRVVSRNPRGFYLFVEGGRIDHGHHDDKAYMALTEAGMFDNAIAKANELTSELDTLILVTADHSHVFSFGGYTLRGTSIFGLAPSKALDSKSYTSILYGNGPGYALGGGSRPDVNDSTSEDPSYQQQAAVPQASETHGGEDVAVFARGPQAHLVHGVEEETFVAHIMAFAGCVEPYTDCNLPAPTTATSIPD

Compound | Activity [20] | Activity [21] | Activity [22] | also measured
CCCC[N+](CCCC)(CCCC)CC(=O)[O-] | Active | Active | Active | fold change (FC) [1]: 0.8; fold change (FC) [2]: 0.5; fold change (FC) [3]: 0.8; fold change (FC) [4]: 0.9; fold change (FC) [5]: 0.8; fold change (FC) [6]: 0.8; fold change (FC) [7]: 2.5; Activity [8]: Active; Activity [9]: Active; Activity [10]: inactive; Activity [11]: Active; Activity [12]: Active; Activity [13]: Active; Activity [14]: Active; Activity [15]: Active; Activity [16]: Active; Activity [17]: Active; fold change (FC) [18]: 0.6; Activity [19]: Active; fold change (FC) [23]: 2.1
O[C@H]1[C@H](O)[C@@H](O)[C@H](O)[C@@H](O)[C@H]1O | inactive | inactive | inactive | 
C[N+](C)(C)CCCCCC(=O)[O-] | inactive | inactive | inactive | 
CC[N+](CC)(CC)CC(=O)[O-] | Active | inactive | inactive | Activity [24]: Active
C[N+](C)(C)CCCC(=O)[O-] | inactive | inactive | inactive | 
C[N+](C)(C)CC(=O)O | inactive | inactive | inactive | Activity [8]: Active; Activity [9]: Active; Activity [10]: inactive; Activity [25]: inactive
C[N+](C)(CC[N+](C)(C)CC(=O)[O-])CC(=O)[O-] | inactive | inactive | inactive | 
CCC[N+](CCC)(CCC)CC(=O)[O-] | Active | Active | Active | Activity [26]: Active
C[N+]1(CC(=O)[O-])CCOCC1 | Active | inactive | inactive | 
OCC(O)CO | inactive | inactive | inactive | 
C[N+]1(CC(=O)[O-])CCCCC1 | Active | inactive | inactive | 
OC[C@@H](O)[C@@H](O)[C@H](O)[C@@H](O)CO | inactive | inactive | inactive | 
